PAFAH1B3 FP inh = PAFAH1B3 enzyme inhibitors, primary screen, biochemical, fluorescence polarization, human; recombinant PAFAH1B3, FP-rhodamine probe; inhibition, % at 3.39 µM; hit rate 0.28% among 340,000; AID 492972, 2010;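 active means inhibition above the screen-wide average of all tested compounds plus 3 SD, cut at about 25% in these data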;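 further: 0% = enzyme with DMSO only and 100% = wells lacking PAFAH1B3 protein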
Target sequence (Q15102 whole entry, looked up): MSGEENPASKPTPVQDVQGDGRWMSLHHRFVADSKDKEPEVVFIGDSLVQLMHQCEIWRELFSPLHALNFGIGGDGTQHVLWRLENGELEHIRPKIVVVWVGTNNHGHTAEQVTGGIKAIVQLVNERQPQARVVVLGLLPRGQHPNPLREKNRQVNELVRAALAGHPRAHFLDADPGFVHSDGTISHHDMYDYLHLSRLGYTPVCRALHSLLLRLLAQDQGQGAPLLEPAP
pPAFAH FP inh = pPAFAH enzyme inhibitors, primary screen, biochemical, fluorescence polarization, human; inhibition, % at 3.39 µM; Platelet-activating factor acetylhydrolase (Homo sapiens), Q13093; recombinant pPAFAH, FP-rhodamine probe fluorescence polarization; hit rate 1.5% among 330,000;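 active means inhibition above the mean inhibition across the screen plus 3 SD, cut at about 25% in these data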;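 further: inhibitors block binding of the rhodamine activity-based probe so polarization drops; 0% = enzyme with DMSO and 100% = wells lacking pPAFAH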
Target sequence (Q13093 whole entry, looked up): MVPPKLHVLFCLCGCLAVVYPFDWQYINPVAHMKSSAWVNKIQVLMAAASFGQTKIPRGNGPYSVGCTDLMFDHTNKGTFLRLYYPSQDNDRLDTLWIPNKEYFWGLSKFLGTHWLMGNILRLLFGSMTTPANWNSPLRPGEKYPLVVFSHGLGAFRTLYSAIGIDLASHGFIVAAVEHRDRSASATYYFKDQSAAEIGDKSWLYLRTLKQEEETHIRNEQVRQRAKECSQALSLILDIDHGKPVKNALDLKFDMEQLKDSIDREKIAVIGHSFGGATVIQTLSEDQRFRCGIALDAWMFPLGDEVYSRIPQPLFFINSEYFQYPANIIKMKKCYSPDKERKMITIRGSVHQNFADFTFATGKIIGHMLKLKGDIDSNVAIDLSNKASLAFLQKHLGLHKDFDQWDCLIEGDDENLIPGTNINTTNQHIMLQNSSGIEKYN
PAFAH2 FP inh = PAFAH2 enzyme inhibitors, primary screen, biochemical, fluorescence polarization, human; Platelet-activating factor acetylhydrolase 2, cytoplasmic (Homo sapiens), Q99487; inhibition, % at 3.39 µM; hit rate 0.99% among 340,000; recombinant PAFAH2, FP-rhodamine activity probe;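 active means inhibition above the mean over all tested compounds plus 3 SD, cut at about 30% in these data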;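 further: inhibitors block probe labeling of enzyme so polarization drops; 0% = enzyme with DMSO and 100% = wells lacking PAFAH2 protein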
PAFAH1B2 inh = PAFAH1B2 enzyme inhibitors, primary screen, biochemical, fluorescence polarization, human | AID 492953, 2010 | hit rate 1.2% among 340,000 | recombinant PAFAH1B2, FP-rhodamine activity probe | inhibition, % at 3.39 µM | Platelet-activating factor acetylhydrolase IB subunit alpha2 (Homo sapiens), P68402;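 active means inhibition above the mean of all tested compounds plus 3 SD, cut at about 24% in these data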;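 further: 0% = enzyme with DMSO and 100% = wells lacking PAFAH1B2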
NR3A LBD binder = binders of NR3A ligand-binding domain, primary screen, biophysical, differential scanning fluorimetry, uHTS; Glutamate receptor ionotropic, NMDA 3A (GRIN3A) ligand-binding domain; NR3A LBD differential scanning fluorimetry, Tm shift; 0% = protein alone, 100% = glycine-bound protein; Tm shift relative to glycine control, % at 25 µM; hit rate 2.5% among 340,000;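 active means melting temperature shift of at least 10% of the positive control shift, at one fixed dose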
UCH37 DUB inh = inhibitors of human UCH37 deubiquitinase, primary screen, biochemical, Ub-AMC cleavage, fluorescence; inhibition, % (test concentration not listed); purified proteasome/UCH37; hit rate 0.33% among 330,000; Ubiquitin carboxyl-terminal hydrolase isozyme L5 (Homo sapiens), Q9Y5K5;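 active means mean inhibition over replicate wells above about 20%, limit read from the data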;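 further: 0% = compound-free wells with enzyme and 100% = wells lacking proteasome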
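Signal – fluorescence, ex 355 nm, em 460 nm · System – Proteasome-bound UCH37 · Input – 0.15 nM proteasome as dispensed · Timing – 30 min preincubation with enzyme, 25 min cleavage at room temperature · Read-out basis – percent inhibition of cleavage signal versus uninhibited and no-proteasome wells · Medium – Tris-HCl pH 7.4 with ATP-MgCl2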
PAFAH2 FP conf = PAFAH2 enzyme inhibitors, confirmation, biochemical, fluorescence polarization, human; inhibition, % at 3.39 µM; shares compounds with PAFAH2 FP inh; hit rate 65% among 2,300; recombinant PAFAH2, FP-rhodamine activity probe;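 active means mean inhibition over three repeats above a set limit taken from the earlier primary screen, cut at about 30% in these data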;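 further: inhibitor blocks binding of rhodamine activity probe so polarization falls; 0% = enzyme with DMSO and 100% = wells lacking PAFAH2 protein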
An asterisk follows results filed as active; nt = no result shown. This is a sample that favours compounds with a hit; in the whole collection about 4.8% have one here.

SMILES	PAFAH1B3 FP inh	pPAFAH FP inh	PAFAH2 FP inh	PAFAH1B2 inh	NR3A LBD binder	UCH37 DUB inh	PAFAH2 FP conf
O=C(NC(=S)NNC(=O)c1ccccc1O)c1cccc([N+](=O)[O-])c1	19	17	42*	10	-2	8	27
Nc1ncccc1C(=O)OCC(=O)NC1CCCCCC1	9	6	42*	5	1	-90	25
Cc1ccc(S(=O)(=O)N2CCN(CC(=O)NN=Cc3cc([N+](=O)[O-])ccc3Cl)CC2)cc1	nt	nt	nt	nt	nt	0	nt
CN(C)C=Nc1ncnc2c1cnn2-c1ccc(C(F)(F)F)cn1	nt	nt	nt	nt	nt	0	nt
Cc1ccc(C(=O)CN(C(=O)c2ccc(Cl)c(Cl)c2)N2C(=O)C3CCCCC3C2=O)cc1 (centres undefined)	8	3	35*	7	-8	1	35*
CN(/N=C/c1cc([N+](=O)[O-])ccc1O)c1ccccc1	8	7	35*	0	-6	nt	31*
CCC(C)c1ccccc1NC(=O)COC(=O)c1ccc(C)c(NC(=O)c2ccco2)c1 (centres undefined)	4	1	78*	-1	0	0	74*
CC(=O)Nc1cccc(C(=O)OCC(=O)NC(C)c2ccc(F)cc2)c1 (centres undefined)	10	-11	46*	-1	0	1	36*
O=C(COC(=O)CC1CCCC1)Nc1ccccc1[N+](=O)[O-]	2	15	57*	-2	2	5	51*
COc1cc(C(=O)OCC(=O)NC2CC2)cc(OC)c1OC	6	-2	2	4	0	2	nt
CC(=NNc1nccnc1Cl)c1ccc(F)cc1	nt	nt	nt	nt	nt	7	nt
O=C(COC(=O)CC1CCCC1)Nc1ccc(Cl)cc1	-2	nt	80*	1	nt	6	74*
COc1ccc2sc(NC(C)=O)nc2c1	7	-4	2	-5	-1	2	nt
O=C(COC(=O)c1cccs1)NC12CC3CC(CC(C3)C1)C2	1	3	2	-3	-2	4	nt
CC1CCCCN1S(=O)(=O)c1ccc(C(=O)Nc2ccccc2-c2nc3ccccc3[nH]2)cc1 (centres undefined)	-36	-15	37*	4	30*	-35	4
S=C(NCCc1ccccc1)NC1CCC(NC(=S)NCCc2ccccc2)CC1 (centres undefined)	4	1	1	1	1	2	nt
CCN(c1ccc(NC(=O)COC(=O)c2ccc(C)s2)cc1)C(C)C	5	18	46*	-1	-1	2	40*
CCSC1=N/C(=C\c2ccc(C(=O)O)cc2)C(=O)S1	11	2	31*	0	20*	8	15
O=C(Oc1ccc(-c2csnn2)cc1)C1CC1	7	20	75*	6	-1	3	76*
Cc1csc(SCc2nnc(-c3ccccc3Br)o2)n1	5	12	0	-2	nt	2	nt
O=C(COC(=O)/C=C/c1cccc(C(F)(F)F)c1)NC(=O)NC1CCCC1	4	nt	-3	-2	-2	2	nt
N#CC(C#N)=Cc1cn(-c2ncc(C(F)(F)F)cc2Cl)c2ccccc12	-16	4	-6	-9	8	-4	nt
O=C(COC(=O)c1ccc(O)cc1)NCCCc1ccccc1	2	nt	32*	3	-1	5	22
Nc1ccc2ccc(O)cc2c1	3	nt	4	11	5	-12	nt
O=C(COC(=O)c1ccc2c(c1)OCCO2)Nc1cc(S(=O)(=O)N2CCOCC2)ccc1Cl	3	4	64*	2	-1	2	44*
SMILES	PAFAH1B3 FP inh	pPAFAH FP inh	PAFAH2 FP inh	PAFAH1B2 inh	NR3A LBD binder	UCH37 DUB inh	PAFAH2 FP conf
O=c1oc(-c2ccccc2Br)nc2ccccc12	0	0	56*	-1	2	-1	31*
Cc1ccccc1N(CC(=O)NN=Cc1cc(C)n(-c2ccccc2C)c1C)S(C)(=O)=O	nt	nt	nt	nt	nt	6	nt
O=C(ON=C1CCN(S(=O)(=O)c2ccccc2)CC1)c1cccc(Cl)c1	9	13	82*	17	3	3	79*
Cc1cccc(C(=O)Nc2cc(Cl)ccc2-n2cncn2)c1[N+](=O)[O-]	1	8	39*	2	1	3	31*
O=C(CCc1[nH]c2ccccc2c1Sc1ccccc1)NCCO	-1	2	37*	3	-1	2	27
Cc1ccc(-n2ncc(C(=O)N3CCc4ccccc4C3)c2NC(=O)c2ccco2)cc1C	-5	7	35*	10	2	1	7
O=C(COC(=O)C1CC1)Nc1ccc(OC(F)F)cc1	9	13	55*	1	0	3	46*
Nc1nc(Cl)cc(N2CCCC2)n1	4	-2	6	1	1	7	nt
COc1ccc(OC)c(/C=C/C(=O)OCC(=O)Nc2ccc(Cl)c(S(=O)(=O)N(C)C)c2)c1	-1	-2	45*	3	1	-218	42*
O=C(ON=C1CCN(S(=O)(=O)c2ccccc2)CC1)c1ccccc1	6	2	91*	10	-3	3	83*
COc1ccccc1/C=C/C(=O)OCC(=O)NC(=O)NC1CCCC1	-6	-2	58*	5	3	-27	44*
COc1ccccc1/C=C/C=Nn1c(C)nnc1C	nt	nt	nt	nt	nt	-23	nt
CCC(=O)NC(c1ccco1)c1cc(Cl)c2ccccc2c1O (centres undefined)	-1	4	8	-2	-14	-2	nt
COCCn1c(SCC(=O)Nc2cccnc2Cl)nc2cc(Cl)ccc2c1=O	14	-1	0	0	0	1	nt
CCN(CC)CCOc1ccc2c(c1)C(=NO)c1cc(OCCN(CC)CC)ccc1-2	8	-6	-6	6	-1	3	nt
Oc1oc(-c2ccccc2)nc1C=NCc1ccccc1	11	18	45*	4	-11	6	37*
Cc1nc2ccc(C(=O)NN=Cc3ccccc3O)cc2[nH]1	nt	nt	nt	nt	nt	-35	nt
COc1ccc(Cl)cc1C(=O)NC(=S)Nc1nc(C)cc(C)n1	5	5	-1	-3	-1	1	nt
Cn1c(=O)[nH]c(=O)c2c1nc(N1CCCCC1)n2CC=NNC(=O)c1cc(Br)ccc1O	nt	nt	nt	nt	nt	-8	nt
COc1cc(/C=C/C(=O)OCC(=O)Nc2cc(S(=O)(=O)N(C)C)ccc2Cl)ccc1O	-1	8	60*	2	-2	-6	60*
CCc1nc2ccc(C(=O)NCCc3ccco3)cc2nc1CC	10	2	-15	1	3	-1	nt
Cc1ccc(S(=O)(=O)Nc2c(O)c3ccccc3oc2=O)cc1C	4	3	43*	11	1	1	25

Assay outcomes (PubChem BioAssay)
